Results reported in PubChem BioAssay.
Results filed as inconclusive are left out.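 How the source made its calls, unless noted: active means cell viability at or below a set limit in both duplicate runs, the limit being the all-compound median minus 4 SD (cut at about 23% in these data, passing the limit was not always enough); inconclusive means no clear call, values can overlap the other calls; inactive means the rest.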

How the values were obtained:
[1] = S. cerevisiae growth inhibition in permissive medium (OD615), pilot counter-assay for S. cerevisiae lifespan shortening project, permissive growth control (AID 705;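 active means growth inhibition above 25% in both replicates, a cutoff set 3 SD above the mean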); conditions: OD615, 24 h, at 10 µM, active compounds read high
Procedure, shortened: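 assay system = Saccharomyces cerevisiae strain carrying genetically modified DeaD replicative-lifespan system | technique = absorbance (optical density) at 615 nm | buffer or medium = permissive raffinose/galactose medium | timing = cells pre-grown 4 h, then 24 h compound exposure, 30 °C humidified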

[2] = S. cerevisiae growth inhibition in restrictive medium, OD615, pilot screen, restrictive growth control, yeast lifespan reduction project (AID 706;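 active means growth inhibition above a set limit, 3 SD over mean compound inhibition, in both replicates, cut at about 43% in these data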;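 further: modified DeaD lifespan yeast strain shifted to restrictive glucose medium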); conditions: OD615, 48 h, at 10 µM, active compounds read high
Procedure, shortened: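 System: modified S. cerevisiae. Buffer or medium: CSMM-D glucose medium. Incubation: 4 h pre-growth plus 48 h compound exposure, 30 °C. Detection: absorbance (optical density) measured at 615 nm.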

[3] = doxorubicin toxicity protection in MRP-1 cells – H69AR cells, CellTiter-Glo, duplicate, MRP-1 activator project, pilot screen (AID 807;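 active means viability increase at or above a cutoff of the median across tested compounds plus 3 SD, cut at about 8.5% in these data, passing the limit was not always enough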;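 further: compound pretreatment 18-22 h then 72 h combined with doxorubicin; 0% = doxorubicin alone and 100% = vehicle without doxorubicin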); conditions: H69AR viability with doxorubicin, CellTiter-Glo luminescence; at 10 µM; active compounds read high
[4] = viability of HCT116 without oncogenic beta-catenin – human colon tumor cells, pilot screen (AID 823); conditions: HCT116 beta-catenin knockout viability, CellTiter-Glo, 60 h; at 10 µM; active compounds read low;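 further: 0% = wells killed by 20 µM Hyamine and 100% = untreated DMSO cell wells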
[5] = viability of PTEN-null HCT116 cells – cell-based, HCT116 clonal line, CellTiter-Glo, pilot screen (AID 824;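 active means viability at or below 27.92% in each of two runs, the all-compound median minus 4 SD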;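 further: 0% = 20 µM Hyamine control and 100% = vehicle cell control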); conditions: HCT116 PTEN-deleted viability, 60 h, at 10 µM, active compounds read low
[6] = RAM pathway blockade in budding yeast – dse1pr::URA3 reporter, 5-FOA selection, pilot screen (AID 869;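 active means inhibition over a set limit, the all-compound mean plus 3 SD, in both replicate runs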;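 further: 0% = DMSO wells with no growth and 100% = 10 µM 1-NA-PP1 with full growth; RAM network block rescues cells from 5-FOA so hits raise OD615 growth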); conditions: S. cerevisiae dse1pr::URA3 5-FOA growth, OD615, 2 d; at 10 µM; active compounds read high; strain carries analog-sensitive mutant Cbk1 kinase
[7] = RAM signaling pathway blockade in yeast – S. cerevisiae, Pdr1DBD-CYC8 efflux-inhibited sensitized strain, primary screen (AID 1298;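 active means RAM network inhibition above 8.4% in each of two replicates, 3 SD over the compound average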;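 further: 0% = DMSO untreated cells without growth and 100% = 10 µM 1-NA-PP1 full growth; higher means more yeast growth rescued from 5-FOA killing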); conditions: S. cerevisiae cbk1-as DSE1-URA3 strain, 5-FOA growth OD615, 2 d; at 50 µM; active compounds read high

O=C(Nc1ccc(Br)cc1F)C1CCN(c2nnc(-n3cccc3)s2)CC1
inactive: growth inhibition [1] 2.32% | growth inhibition [2] -4.69% | viability increase [3] 0.53% | viability [4] 97.8% | viability [5] 99.8% | inhibition [6] 3.21% | RAM network inhibition [7] 0.36%

Cc1ccc(C)c(N2CCN(CC(=O)Nc3ccc4[nH]c(=O)[nH]c4c3)CC2)c1
inactive: growth inhibition [1] -13.7% | growth inhibition [2] -14.9% | viability increase [3] -5.54% | viability [4] 92.9% | viability [5] 89.1% | inhibition [6] 0.03% | RAM network inhibition [7] 1.87%

O=C(NCCN1CCOCC1)c1ccc2c(c1)N(Cc1ccc(F)cc1)C(=O)CS2
inactive: growth inhibition [1] -16.1% | growth inhibition [2] -8.1% | viability increase [3] 3.02% | viability [4] 92.5% | viability [5] 88.9% | inhibition [6] 0.08% | RAM network inhibition [7] 0.11%

COc1cc(SC)ccc1C(=O)Nc1ccc2c(c1)CCN2S(C)(=O)=O
inactive: growth inhibition [1] -4.62% | growth inhibition [2] -7.36% | viability increase [3] 0.15% | viability [4] 100% | viability [5] 94.2% | inhibition [6] 3.22% | RAM network inhibition [7] 4.39%

Cn1c2ccc(CC(=O)O)cc2c2cc(CC(=O)O)ccc21
inactive: growth inhibition [1] 1.85% | growth inhibition [2] -12.4% | viability increase [3] -3.54% | viability [4] 96.8% | viability [5] 89.7% | inhibition [6] 1.1% | RAM network inhibition [7] 0.98%

Cc1cccc(NC(=O)COc2ccc(Br)cc2C)n1
inactive: growth inhibition [1] -4.42% | growth inhibition [2] 1.1% | viability increase [3] 1.07% | viability [4] 92.9% | viability [5] 90.5% | inhibition [6] 0.655% | RAM network inhibition [7] 5.6%

CC(=O)COC(=O)c1cccc(N2C(=O)C3C4C=CC(C4)C3C2=O)c1 (stereo unspecified)
inactive: growth inhibition [1] -0.62% | growth inhibition [2] 8.06% | viability increase [3] -1.07% | viability [4] 105% | viability [5] 93.5% | inhibition [6] 1.27% | RAM network inhibition [7] 0.67%

CCn1ccnc1C(O)c1cccc(OC)c1OC (stereo unspecified)
inactive: growth inhibition [1] -8.24% | growth inhibition [2] -3.01% | viability increase [3] -0.74% | viability [4] 108% | viability [5] 96.3% | inhibition [6] 2.75% | RAM network inhibition [7] 3.57%

CCOC(=O)c1cccc(NC(=O)C2CCCN2S(=O)(=O)c2cccc3cccnc23)c1 (stereo unspecified)
inactive: growth inhibition [1] -9.1% | growth inhibition [2] -2.39% | viability increase [3] -3.02% | viability [4] 92% | viability [5] 89.8% | inhibition [6] 1.41% | RAM network inhibition [7] -1.53%

CCOC(=O)c1cccc(NC(=O)C2CCC(CNc3c(N4CCOCC4)c(=O)c3=O)CC2)c1 (stereo unspecified)
inactive: growth inhibition [1] -7.33% | growth inhibition [2] -13.8% | viability increase [3] -2.63% | viability [4] 83.7% | viability [5] 82.4% | inhibition [6] 0.325% | RAM network inhibition [7] 1.31%

CCc1cccc(NC(=O)CS(=O)Cc2nc(-c3ccc(C)cc3)oc2C)c1 (stereo unspecified)
inactive: growth inhibition [1] 9.24% | growth inhibition [2] 24.4% | viability increase [3] -1.87% | viability [4] 96.1% | viability [5] 87.1% | inhibition [6] 1.46% | RAM network inhibition [7] 3.37%

CCCOc1ccc(NC(=O)c2c(-c3ccccc3)noc2C)cc1
inactive: growth inhibition [1] -3.83% | growth inhibition [2] -7.54% | viability increase [3] -1.84% | viability [4] 103% | viability [5] 90.5% | inhibition [6] 1.34% | RAM network inhibition [7] 2.96%

CCc1ccc(-c2nc(CN3CCCC(C(=O)O)C3)c(C)o2)cc1 (stereo unspecified)
inactive: growth inhibition [1] 2.06% | growth inhibition [2] -4.83% | viability increase [3] 1.14% | viability [4] 97.6% | viability [5] 101% | inhibition [6] -0.145% | RAM network inhibition [7] 2.81%

CCN(CCCNC(=O)Cn1ncc2c(=O)oc3ccccc3c21)c1cccc(C)c1
inactive: growth inhibition [1] 1.03% | growth inhibition [2] 9.37% | viability increase [3] -2.09% | viability [4] 89.9% | viability [5] 87.5% | inhibition [6] 2.57% | RAM network inhibition [7] 3.72%

O=C(O)c1ccc(-n2nnnc2SCc2ccccc2F)cc1
inactive: growth inhibition [1] -13.7% | growth inhibition [2] 6.63% | viability increase [3] 1.71% | viability [4] 105% | viability [5] 102% | inhibition [6] 2.46% | RAM network inhibition [7] 9.03%

O=C(CSc1nnc(Cc2cc(=O)[nH]c(=O)[nH]2)n1-c1ccc(F)cc1)NC1CCCC1
inactive: growth inhibition [1] -14.8% | growth inhibition [2] -7.13% | viability increase [3] -1.18% | viability [4] 105% | viability [5] 102% | inhibition [6] 0.96% | RAM network inhibition [7] 6.6%

O=C1Nc2ccccc2C(O)(C(=O)NCc2ccc3c(c2)OCO3)N1c1ccccc1 (stereo unspecified)
inactive: growth inhibition [1] -2.08% | growth inhibition [2] -15.5% | viability increase [3] -3.17% | viability [4] 91.7% | viability [5] 92.5% | inhibition [6] 0.54% | RAM network inhibition [7] 0.05%

Cc1ccc(NC(=O)CSc2nnc(Cc3cccn3C)n2-c2ccc(F)cc2)c(C)c1
inactive: growth inhibition [1] 4.68% | growth inhibition [2] 8.61% | viability increase [3] -3.99% | viability [4] 93.2% | viability [5] 81.2% | inhibition [6] 2.25% | RAM network inhibition [7] 2.03%
